Screens from PubChem.
N-glyco inh: N-linked glycosylation inhibition | D54 ERlucT glycosylation luciferase reporter, 24 h; percent of 100 nM tunicamycin response | reporter increase, % at 12.5 µM | hit rate 0.23% among 360,000 | AID 588692;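 active means mean luciferase reporter signal, scaled so untreated is 0 and the glycosylation-blocking control 100, at or above a set limit in every replicate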;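 further: luciferase carries N-glycosylation sites so blocking glycosylation raises the light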
ALR H2O2 inh: blocks human ALR sulfhydryl oxidase activity. P55789. purified ALR, DTT oxidation, H2O2 HRP-luminol luminescence. inhibition, % (concentration not given with the values). hit rate 3.8% among 290,000. AID 485317;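 active means mean replicate inhibition above about 79%, with every replicate also reaching it, limit read from the data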
Target sequence (P55789 whole entry, looked up): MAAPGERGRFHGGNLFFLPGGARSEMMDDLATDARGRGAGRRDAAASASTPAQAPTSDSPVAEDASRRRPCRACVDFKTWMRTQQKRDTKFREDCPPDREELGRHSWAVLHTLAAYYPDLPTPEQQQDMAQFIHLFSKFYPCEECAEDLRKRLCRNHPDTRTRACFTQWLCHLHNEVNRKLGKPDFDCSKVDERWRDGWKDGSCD
T cell HTS: modulates CD8 T cell binding to vesicles; 2C CD8+ T cell-vesicle binding, flow cytometry; active compounds read low; response (vesicle binding), % at 7 µM; hit rate 0.068% among 330,000; AID 2052;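 active means response, share of CD8 T cells binding vesicles, and their 90th percentile fluorescence all below set limits, cut at about 80% in these data, passing the limit was not always enough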;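 further: values below 100% mean blocked vesicle binding to the CD8+ T cells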
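Incubation: binding step 1.5 h, 37 °C, antibody labelling 20 min, ice; system: murine 2C transgenic CD8+ T lymphocytes; technique: cytometric PE anti-B7-1 and Alexa647 anti-CD8 signals after 1% paraformaldehyde fixation; also added: QL9-charged Drosophila Ld/ICAM-1/B7-1 vesicles; control set: naked versus QL9-loaded vesicles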
Hits are given with their value; i = inactive; ? = inconclusive; nt = no result given. Shown is part of a subset that was picked to be rich in hits.

SMILES	N-glyco inh	ALR H2O2 inh	T cell HTS
C=CCn1c(C(C)NC(=O)c2ccc(C)cc2)n[nH]c1=S (configuration not stated)	i	95.4	i
Cc1c(NC(=S)NC(=O)c2cccc3ccccc23)cccc1C(=O)O	i	i	i
CCOC(=O)N1CCN(C(=O)C2CCC(=O)N(Cc3ccccc3OC)C2)CC1 (configuration not stated)	i	nt	nt
Cc1nc(-c2ccc3c(c2)OCCCO3)cs1	i	i	i
O=C(O)C1=C[C@@H](c2ccc(Br)cc2)C[C@@H](OCCCCO)O1	i	?	i
O=C(CSc1nc2[nH]c(=O)cc(O)c2s1)Nc1nccs1	i	95	i
COc1ccc(OC)c(CCNC(=O)CS(=O)(=O)Cc2nc(-c3ccc(C)cc3)oc2C)c1	i	i	i
Cc1cc(C)cc(NC(=O)C2CCCN(S(=O)(=O)c3cnc[nH]3)C2)c1 (configuration not stated)	i	i	i
COc1ccc(CNC(=O)c2ccc(-c3c(C)noc3C)c3ccoc23)cc1OC	i	nt	nt
Cc1cc(Nc2ccc3c(c2)OCCO3)c2ccccc2n1	i	nt	i
Cc1ccccc1OCC(=O)Nc1ccncc1	i	99	i
O=C(NC12CC3CC(CC(C3)C1)C2)c1cccnc1Cl	i	nt	i
CCc1nnc(NC(=O)CSc2nnc(CNc3ccc(Cl)cc3)o2)s1	i	99	i
Cc1cccc(Nc2nc(N3CCOCC3)nc(N3CCOCC3)n2)c1	i	i	i
O=C(/C=C/c1ccc(O)c(O)c1)O[C@@H]1C[C@](O)(C(=O)O)C[C@@H](O)[C@H]1O	i	99.8	i
O=C(CN(C(=O)c1csnn1)c1cccc(C(F)(F)F)c1)NC1CCCC1	i	i	i
COC(C(=O)N/N=C(\C)c1ccc(O)cc1)c1ccccc1 (configuration not stated)	i	98	i
CC1CCC2(CC1)NC(=O)N(CC(=O)N1CCN(C(=O)c3ccco3)CC1)C2=O (configuration not stated)	i	i	i
C=CCn1c(SCC(=O)Nc2cccnc2Cl)nnc1-c1ccc(C(C)(C)C)cc1	i	i	i
Cc1cccc(OCc2n[nH]c(=S)n2-c2ccccc2)c1	i	77	i
Nc1ccc(CCc2ccccn2)cc1	i	nt	nt
CCN1Cc2cc(OC)ccc2-c2ccccc2S1(=O)=O	i	nt	nt
CC(C)C(NC(=O)c1ccccc1)C(=O)NCCc1ccccc1 (configuration not stated)	i	nt	i
Cc1nn(-c2nnc(NC3CCCCC3)nn2)c(C)c1Br	i	i	i
COc1ccc(-c2csc(NC(=O)CSc3nc(C)cs3)n2)cc1	i	i	i
SMILES	N-glyco inh	ALR H2O2 inh	T cell HTS
COCc1ccc(C(=O)N2CCCC(Nc3ccc(C(C)C)cc3)C2)s1 (configuration not stated)	i	93	i
COc1cc(CNc2ccccc2SC)ccc1O	i	i	i
CCOC(=O)c1csc(NC(=O)CSc2nnnn2CC)n1	i	99	i
CC1(C)OC2CC3C4CC=C5CC(O)CCC5(C)C4CCC3(C)C2(C(=O)CO)O1 (configuration not stated)	i	nt	nt
Cc1ccc(NC(=O)CSc2nnc3n2CCCCC3)cc1	i	nt	i
CNc1cncc(-c2ccc(CN3CCOCC3)cc2)n1	i	nt	nt
CC(=O)c1ccccc1OCC(O)CN1CCN(CCN2C(=O)c3cccc4cccc(c34)C2=O)CC1 (configuration not stated)	i	i	i
C=CCc1cc(/C=C2/NC(=S)NC2=O)cc(OC)c1O	i	i	i
COC(C(=O)N/N=C(\C)c1ccc(C)cc1)c1ccccc1 (configuration not stated)	i	i	i
COc1ccc(N2CCN(C(CNC(=O)C(=O)NCCCn3ccnc3)c3ccco3)CC2)cc1 (configuration not stated)	i	83.4	i
Cc1ccc(S(=O)(=O)NC(CC(=O)O)c2cccs2)cc1 (configuration not stated)	i	i	i
O=C(Cn1c(=O)oc2ccccc21)Nc1ccccc1C(F)(F)F	i	i	i
O=C(COC(=O)c1ccc(O)cc1)NCc1ccc2c(c1)OCO2	i	i	i
CSc1nsc(SCC(=O)Nc2ccc3c(c2)OCCO3)n1	i	98	i
CCC(C)NC(=O)c1ccc(CSCc2ccc(Cl)cc2)o1 (configuration not stated)	i	84	i
O=C(NNc1cccc(Cl)c1)c1cccnc1Cl	i	98	i
